Data from paper PMC6720533 (Biomolecules & Therapeutics, 2019).

Experiments:
recombinant human CK2α1 = recombinant human CK2α1 (Homo sapiens, UniProt P68400); experiment: CK2 kinase activity assay; type: biochemical; conditions: 10 μM ATP, 60 min
Procedure, shortened: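 Recombinant human CK2α1 (50 ng) was incubated with 2.5 μg CK2α1 substrate, 10 μM ATP, and test compound, reference inhibitor or DMSO for 60 min at room temperature. ADP-Glo reagent stopped the reaction and depleted remaining ATP. Detection reagent then converted ADP to ATP for luciferase/luciferin luminescence, which tracks the ADP formed as the measure of kinase activity.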

SEM cells = experiment: WST-1 metabolic activity assay; type: cell-based; conditions: Homo sapiens, 72 h, read-out: metabolic activity
Procedure, shortened: (§1)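 Test compound came from a 10 mM DMSO stock. Cells were seeded at 5×10^4/well in triplicate with 5 or 10 μM final compound; controls got matched DMSO. After 72 h at 37°C, 5% CO2, WST-1 was added for a further 3 h. Absorbance was read at 450 nm (reference 620 nm), and metabolic activity given as % of DMSO control.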

RS4;11 cells = experiment: WST-1 metabolic activity assay; type: cell-based; conditions: Homo sapiens, RS4-11, 72 h, read-out: metabolic activity
Procedure, shortened: as §1

CEM cells = experiment: WST-1 metabolic activity assay; type: cell-based; conditions: Homo sapiens, CCRF-CEM, 72 h, read-out: metabolic activity
Procedure, shortened: as §1

Jurkat cells = experiment: WST-1 metabolic activity assay; type: cell-based; conditions: Homo sapiens, 72 h, read-out: metabolic activity
Procedure, shortened: as §1

Sequence of recombinant human CK2α1 (P68400 whole entry): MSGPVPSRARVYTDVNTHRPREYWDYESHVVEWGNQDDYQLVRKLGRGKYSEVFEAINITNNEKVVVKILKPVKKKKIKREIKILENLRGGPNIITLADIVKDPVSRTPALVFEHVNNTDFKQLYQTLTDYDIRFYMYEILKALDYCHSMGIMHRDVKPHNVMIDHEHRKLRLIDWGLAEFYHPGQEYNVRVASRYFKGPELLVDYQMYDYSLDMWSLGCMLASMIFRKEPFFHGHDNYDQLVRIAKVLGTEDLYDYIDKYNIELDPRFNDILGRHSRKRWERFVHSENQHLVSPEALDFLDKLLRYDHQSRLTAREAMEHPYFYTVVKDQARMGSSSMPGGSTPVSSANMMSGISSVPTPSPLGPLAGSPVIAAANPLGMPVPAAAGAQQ

CK2 enzyme activity (recombinant human CK2α1; 0.1 μM)	CK2 enzyme activity compared to DMSO (100%) (recombinant human CK2α1; 1 μM)	SMILES	activity at 5 µM (SEM cells)	activity at 10 µM (SEM cells)	activity at 5 µM (RS4;11 cells)	activity at 10 µM (RS4;11 cells)	viability at 5 µM (CEM cells)	viability at 10 µM (CEM cells)	viability at 5 µM (Jurkat cells)	viability at 10 µM (Jurkat cells)
Reduction of CK2 enzyme activity	3.4 ± 0.3%	O=C(O)c1ccc2c(c1)nc(Nc1cccc(Cl)c1)c1ccncc12 [CX-4945, reference compound]	–	–	–	–	–	–	–	–
–	–	CC(=O)c1ccc2c(=O)n3c(nc2c1)-c1ccccc1C3 [FX-1, 7-Acetylisoindolo[1,2-b]quinazolin-10(12H)-one]	107%	97.7%	99.3%	94.4%	87.1%	83.9%	93.4%	68.5 ± 14.8%
–	–	O=c1c2ccc(F)cc2nc2n1Cc1ccccc1-2 [FX-2, 7-Fluoroisoindolo[1,2-b]quinazolin-10(12H)-one]	100%	69.8%	97.3%	79.8%	86.3%	77.2%	81.3%	54.3%
–	–	O=c1c2cc(Cl)ccc2nc2n1Cc1ccccc1-2 [FX-3, 8-Chloroisoindolo[1,2-b]quinazolin-10(12H)-one]	32%	26.7%	73.8%	40.2%	76.2%	86%	57.9%	77%
–	–	Cc1ccc2c(=O)n3c(nc2c1)-c1ccccc1C3 [FX-4, 7-Methylisoindolo[1,2-b]quinazolin-10(12H)-one]	96.8%	64.9%	91.2%	85.9%	102%	90.6%	90.4%	86.6%
–	–	Cc1ccc2c(=O)n3c(nc2c1)-c1ccc(F)cc1C3 [FX-5, 2-Fluoro-7-methylisoindolo[1,2-b]quinazolin-10(12H)-one]	91.7%	74.7%	91.4%	86.7%	101%	95%	94%	96.5%
–	–	O=c1c2ccccc2nc2n1Cc1cc(F)ccc1-2 [FX-6, 2-Fluoroisoindolo[1,2-b]quinazolin-10(12H)-one]	72.1%	51.4%	76.6%	67.1%	93.2%	107%	105%	97.5%
–	–	Cc1ccc2nc3n(c(=O)c2c1)Cc1ccccc1-3 [FX-7, 8-Methylisoindolo[1,2-b]quinazolin-10(12H)-one]	52.1%	25.2%	61.3%	49.4%	96.1%	85%	91.4%	84.3%
–	–	Cc1cc(C)c2nc3n(c(=O)c2c1)Cc1ccccc1-3 [FX-8, 6,8-Dimethylisoindolo[1,2-b]quinazolin-10(12H)-one]	23.3%	14.5%	61.5%	55.8%	97%	85%	95.2%	92.5%
–	–	COc1ccc2c(N)nc(-c3ccccc3)cc2c1 [FX-42, 6-Methoxy-3-phenylisoquinolin-1-amine]	66.7%	24.5%	–	–	–	–	88.4%	32.4%
–	–	Cc1ccc2cc(-c3ccccc3)nc(N)c2c1 [FX-43, 7-Methyl-3-phenylisoquinolin-1-amine]	94.7%	94.3%	–	–	–	–	107%	104%
